Results reported in ChEMBL document CHEMBL3351845, “Synthesis and in vitro stability of amino acid prodrugs of 6-β-naltrexol for microneedle-enhanced transdermal delivery” (Bioorg Med Chem Lett, 2014).

How the values were obtained:
[1] = Stability in pH 5.0 0.3 M acetate buffer assessed as time duration in which 90% produg stability at 1 mg by HPLC method; assay type: physicochemical; details: in vitro
Summary of the method: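 Roughly 1 mg prodrug was added to 10 mL of 0.3 M acetate buffer, pH 5.0, thermostated at 32 °C, then vortexed 1 min and filtered through 0.45 μm nylon. Degradation was followed over time by C-8 reversed-phase HPLC with UV at 215 or 278 nm, mobile phase 70:30 ACN:aqueous TFA/octane sulfonate, pH 3.0. t90 is the time to 10% loss; runs in duplicate.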

Plasma = test: Half life in 50% human plasma in presence of 50% PBS buffer assessed prodrug hydrolysis by HPLC method; assay type: ADME, cell-free
Summary of the method: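 Each prodrug was made up as a DMSO stock, and 40.0 μL was added to 760.0 μL of 50% human plasma in 50% PBS (pH 7.4), pre-warmed to 37 °C. Aliquots taken at set times got salicylamide internal standard, were vortexed, centrifuged, dried under N2, and taken up in methanol/0.04% HFBA. Analysis used gradient HPLC on a phenyl column against an eight-point calibration. Kapp came from log(AUC prodrug/AUC IS) versus time; n=3, mean ± SD.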

[2] = Half life in pH 7.4 25 mM HEPES buffered Hank's balanced salt solution at assessed as prodrug hydrolysis 1 mg by HPLC method; assay type: physicochemical; details: buffer
Summary of the method: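 About 1 mg prodrug went into 10 mL of 25 mM HEPES-buffered Hanks' balanced salt solution, pH 7.4, held at 37 °C. The mixture was vortexed 1 min and filtered through 0.45 μm nylon. Samples were run by reversed-phase C-8 HPLC with UV at 215 or 278 nm, mobile phase 70:30 ACN:aqueous 0.1% TFA/0.065% octane sulfonate, pH 3.0. Half-life was read from pseudo-first-order hydrolysis; duplicate runs.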

[3] = Solubility in pH 7.4 25 mM HEPES buffered Hank's balanced salt solution by HPLC method; assay type: physicochemical; details: buffer

Structure (SMILES)	Time [1] [days]	t1/2 (Plasma) [h]	t1/2 [2] [h]	solubility [3]
C[C@H](N)C(=O)O[C@@H]1CC[C@@]2(O)[C@H]3Cc4ccc(O)c5c4[C@@]2(CCN3CC2CC2)[C@H]1O5	0.412			
CC(C)[C@H](N)C(=O)O[C@@H]1CC[C@@]2(O)[C@H]3Cc4ccc(O)c5c4[C@@]2(CCN3CC2CC2)[C@H]1O5	5.2	18.2	11.5	
CC(C)C[C@H](N)C(=O)O[C@@H]1CC[C@@]2(O)[C@H]3Cc4ccc(O)c5c4[C@@]2(CCN3CC2CC2)[C@H]1O5	0.9			
CCC(C)[C@H](N)C(=O)O[C@@H]1CC[C@@]2(O)[C@H]3Cc4ccc(O)c5c4[C@@]2(CCN3CC2CC2)[C@H]1O5 (some centres not stated)	14	31.2	22	Insoluble
NCCC(=O)O[C@@H]1CC[C@@]2(O)[C@H]3Cc4ccc(O)c5c4[C@@]2(CCN3CC2CC2)[C@H]1O5	5.6		12	
O=C(O[C@@H]1CC[C@@]2(O)[C@H]3Cc4ccc(O)c5c4[C@@]2(CCN3CC2CC2)[C@H]1O5)[C@@H]1CCCN1	0.217			
